Here are results for ten compounds from ChEMBL document CHEMBL1131197, “5'-substituted adenosine analogs as new high-affinity partial agonists for the adenosine A1 receptor” (J Med Chem, 1998).

The target of experiment [1] is T1, Adenosine receptor A1 (Rattus norvegicus, UniProt P25099).
T1 sequence (P25099 whole entry): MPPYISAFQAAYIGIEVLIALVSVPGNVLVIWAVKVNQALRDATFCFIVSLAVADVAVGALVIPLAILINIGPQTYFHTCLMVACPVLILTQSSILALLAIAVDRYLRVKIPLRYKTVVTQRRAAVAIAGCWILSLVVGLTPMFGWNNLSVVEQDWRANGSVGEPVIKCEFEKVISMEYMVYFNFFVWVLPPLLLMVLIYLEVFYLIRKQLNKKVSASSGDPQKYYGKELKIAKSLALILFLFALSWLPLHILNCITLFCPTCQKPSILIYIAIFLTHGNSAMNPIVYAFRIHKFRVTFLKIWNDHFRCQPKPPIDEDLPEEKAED
Description: Binding affinity against adenosine A1 receptor using [3H]DPCPX in rat cortical membranes in the absence of GTP. The format is cell membranes. In short, it runs like this: (§1)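 Rat cortical membranes, pre-incubated with 2 units/mL ADA at 37 °C before storage; protein by BCA. Nonspecific binding defined with 10 µM R-PIA. Line 1 run without GTP, line 2 with 1 mM GTP. Ki values are means of three independent experiments in duplicate unless otherwise noted.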

Experiment [2] addresses T1, Adenosine receptor A1. Nature of the experiment: Binding affinity against adenosine A1 receptor using [3H]DPCPX in rat cortical membranes in the presence of GTP. Format: cell membranes. The gist of the method:
as §1

A further experiment addresses Adenosine receptor A2a (Rattus norvegicus, UniProt P30543). Nature of the experiment: Binding affinity against Adenosine A2A receptor using [3H]-CGS- 21680 as the radioligand in rat striatal membranes. Format: cell membranes, Striatum, Membrane.
Experiment [3] concerns the target T1, Adenosine receptor A1. Description: Effective concentration for [35S]GTP-gamma-S, binding to adenosine A1 receptor in rat brain membranes. Format: functional, cell membranes. In short, it runs like this: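 Stimulation of [35S]GTPγS binding in rat brain membranes (same preparation as binding); nonspecific binding defined with 10 µM unlabeled GTPγS.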
The target in experiment [4] is T2, Adenosine receptor A1 (Rattus norvegicus) (UniProt P25099).
T2 sequence (whole entry): T1 sequence (P25099 whole entry)
Description: Intrinsic activity for maximum stimulation of [35S]GTP-gamma-S, binding to adenosine A1 receptor in rat brain membranes. The format is functional, cell membranes. In short, it runs like this:
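Rat brain membranes incubated with the agonist and [35S]GTPγS; nonspecific binding defined with 10 μM unlabelled GTPγS. Read-out is the maximal level of G protein activation by [35S]GTPγS binding, given ± SEM, with EC50 derived from the stimulation curves; n = 3-9.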

Molecules are shown by their SMILES.

Sequence of Adenosine receptor A2a (P30543 whole entry): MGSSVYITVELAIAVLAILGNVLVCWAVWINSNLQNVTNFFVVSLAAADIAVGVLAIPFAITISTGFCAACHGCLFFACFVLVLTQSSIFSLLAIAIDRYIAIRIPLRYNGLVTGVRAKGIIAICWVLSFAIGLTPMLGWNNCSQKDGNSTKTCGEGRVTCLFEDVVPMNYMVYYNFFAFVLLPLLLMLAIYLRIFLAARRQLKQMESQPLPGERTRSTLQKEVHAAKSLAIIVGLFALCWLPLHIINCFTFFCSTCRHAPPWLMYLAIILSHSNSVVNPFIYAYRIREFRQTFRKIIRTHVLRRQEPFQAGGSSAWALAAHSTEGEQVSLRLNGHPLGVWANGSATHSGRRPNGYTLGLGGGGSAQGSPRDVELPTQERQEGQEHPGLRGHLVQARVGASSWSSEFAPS

With `CCNC[C@H]1O[C@@H](n2cnc3c(NC4CCCC4)ncnc32)[C@H](O)[C@@H]1O`, the Ki (in general, a dissociation constant, usually derived from enzyme kinetics or from competition with a known ligand) at Adenosine receptor A1 [1] is 2410 nM; at Adenosine receptor A1 [2] it was 8560 nM; at Adenosine receptor A2a, 42.5 µM.

`CCCNC[C@H]1O[C@@H](n2cnc3c(NC4CCCC4)ncnc32)[C@H](O)[C@@H]1O`: a half-maximal effect at Adenosine receptor A1 [3] (EC50) was put at 13900 nM. Besides, the Ki was determined as 4640 nM at Adenosine receptor A1 [1], 14300 nM at Adenosine receptor A1 [2] and 14.5 µM on Adenosine receptor A2a. In experiment [4], this compound showed an Activity of 73%.

Turning to `CC(C)CSC[C@H]1O[C@@H](n2cnc3c(NC4CCCC4)ncnc32)[C@H](O)[C@@H]1O`, on Adenosine receptor A1 [3], the EC50 (commonly the midpoint of the concentration-response curve) came to 189 nM. Further, the Ki was found to be 41 nM at Adenosine receptor A1 [1], 149 nM at Adenosine receptor A1 [2] and 10.3 µM on Adenosine receptor A2a. Moreover, in experiment [4], the Activity amounted to 85.3%.

`C[Se]C[C@H]1O[C@@H](n2cnc3c(NC4CCCC4)ncnc32)[C@H](O)[C@@H]1O` displayed an EC50 at Adenosine receptor A1 [3] of 225 nM. The Ki on Adenosine receptor A1 [1] turned out to be 76 nM; on Adenosine receptor A1 [2], 166 nM; on Adenosine receptor A2a, 11.3 µM. The same compound showed an Activity in experiment [4] of 50.3%.

Take `CSC[C@H]1O[C@@H](n2cnc3c(NC4CCCC4)ncnc32)[C@H](O)[C@@H]1O`: the midpoint of the response on Adenosine receptor A1 [3], the EC50, lay at 99 nM. For the same compound, the Ki on Adenosine receptor A1 [1] was found to be 59 nM; at Adenosine receptor A1 [2], 199 nM; at Adenosine receptor A2a it was 13.5 µM. Moreover, the Activity in experiment [4] was 40.2%.

In the case of `CNC[C@H]1O[C@@H](n2cnc3c(NC4CCCC4)ncnc32)[C@H](O)[C@@H]1O`, the EC50 on Adenosine receptor A1 [3] turned out to be 1330 nM. The values for the Ki on Adenosine receptor A1 [1], at Adenosine receptor A1 [2] and at Adenosine receptor A2a were 440 nM, 2600 nM and 45.5 µM, respectively. Also, the Activity in experiment [4] is 96.4%.

`CCCSC[C@H]1O[C@@H](n2cnc3c(NC4CCCC4)ncnc32)[C@H](O)[C@@H]1O` had an EC50 at Adenosine receptor A1 [3] of 384 nM. Besides, the Ki on Adenosine receptor A1 [1] was found to be 76 nM; on Adenosine receptor A1 [2], 222 nM; on Adenosine receptor A2a, 18.8 µM. The Activity in experiment [4] turned out to be 84.1%.

For the compound `OC[C@H]1O[C@@H](n2cnc3c(NC4CCCC4)ncnc32)[C@H](O)[C@@H]1O`, the Activity in experiment [4] was 100%.

Turning to `O[C@@H]1[C@H](O)[C@@H](CCl)O[C@H]1n1cnc2c(NC3CCCC3)ncnc21`, at Adenosine receptor A1 [3], the concentration for a half-maximal effect (EC50) is 26 nM. The Ki at Adenosine receptor A1 [1] was determined as 9.5 nM; on Adenosine receptor A1 [2], 61.5 nM; on Adenosine receptor A2a, 8.75 µM. The same compound yielded an Activity in experiment [4] of 88%.

At Adenosine receptor A1 [3], `CCSC[C@H]1O[C@@H](n2cnc3c(NC4CCCC4)ncnc32)[C@H](O)[C@@H]1O` had an EC50 of 127 nM. The Ki came to 45 nM on Adenosine receptor A1 [1], 130 nM at Adenosine receptor A1 [2] and 19 µM on Adenosine receptor A2a. In experiment [4], this compound yielded an Activity of 65.6%.
